Experimental data taken from ChEMBL document CHEMBL3872205, “Design, synthesis and evaluation of novel potent angiotensin II receptor 1 antagonists” (Eur J Med Chem, 2016).

Tests used:
Type in all cases: ADME, organism-based
[1] = Half life in Wistar rat Heart at 10 mg/kg, po by HPLC analysis
Outline: (§1)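 Tissue distribution in male Wistar rats given oral 10, 15 or 30 mg/kg; heart, liver, spleen, lung, kidney and brain collected predose and 0.5–72 h post-dose (n = 6 per time). Tissue rinsed in saline, homogenised 0.25 g/1 mL saline, methanol extraction, dried under nitrogen, reconstituted in methanol. Analysis by reverse-phase C18 HPLC, acetonitrile/water 60:40, 1.0 mL/min, ambient temperature.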

[2] = MRT (0 to 72 hrs) in Wistar rat liver at 30 mg/kg, po by HPLC analysis
Outline: (§2)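 Male Wistar rats (180 ± 20 g) received a single oral dose of 10, 15 or 30 mg/kg. Tissues were collected at 0, 0.5, 1, 2, 4, 6, 8, 12, 24, 48 and 72 h (n = 6 per point). Samples of 0.25 g were rinsed, then homogenized in saline (0.25 g/1 mL) and centrifuged at 10,000 × g. Supernatant was methanol-extracted, dried under nitrogen at 50 °C and reconstituted in methanol. Analysis was by C18 HPLC (acetonitrile 60% / water 40%, 1.0 mL/min).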

[3] = AUC (0 to 72 hrs) in Wistar rat spleen at 10 mg/kg, po by HPLC analysis; design: dose 10 mg/kg, time < 72 hr, route oral
Outline: (§3)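 Wistar rats (180 ± 20 g) were dosed orally at 10, 15 or 30 mg/kg. Heart, liver, spleen, lung, kidney and brain were collected at 0–72 h (n = 6 per point). Tissue was rinsed, blotted and homogenized in saline (0.25 g/1 mL), then spun at 10,000 × g. Supernatant was methanol-extracted, dried under nitrogen at 50 °C, reconstituted in methanol and run on C18 HPLC (acetonitrile 60%/water 40%, 1.0 mL/min).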

[4] = AUC (0 to infinity) in Wistar rat spleen at 10 mg/kg, po by HPLC analysis; design: dose 10 mg/kg, time infinity, route oral; outline: as §3
[5] = MRT (0 to infinity) in Wistar rat lung at 30 mg/kg, po by HPLC analysis; outline: as §2
[6] = Tmax in Wistar rat lung at 10 mg/kg, po by HPLC analysis; outline: as §2
[7] = MRT (0 to 72 hrs) in Wistar rat kidney at 30 mg/kg, po by HPLC analysis; outline: as §1
[8] = Tmax in Wistar rat kidney at 10 mg/kg, po by HPLC analysis; outline: as §2
[9] = AUC (0 to 72 hrs) in Wistar rat brain at 15 mg/kg, po by HPLC analysis; design: dose 15 mg/kg, time < 72 hr, route oral; outline: as §3
[10] = Tmax in Wistar rat brain at 30 mg/kg, po by HPLC analysis; outline: as §2

Compound CCCCC1=NC2(CCCC2)C(=O)N1Cc1ccc2c(ccn2-c2ccccc2-c2nnn[nH]2)c1 has a half-life [1] of 16.9 h, an MRT last [2] of 6.3 h and an AUC(0-t) at 72 h [3] of 9470 ng·h/mL. For the same compound, the AUC(0-inf) [4] was 11700 ng·h/mL, the MRT inf [5] was 4.1 h and the Tmax [6] was 2 h. For the same compound, the MRT last [7] was 24.9 h, the Tmax [8] was 1.17 h and the AUC(0-t) at 72 h [9] was 1180 ng·h/mL. It also gave a Tmax [10] of 5.83 h.
